Source: ChEMBL document CHEMBL1157766, “Neolignans and glycosides from the stem bark of Illicium difengpi” (J Nat Prod, 2010)
pIC50: −log10 of the molar value. Calls of active or inactive are those of the source. The calls are words filed in the database; no cut-off is given here.

Key:
[1] = Antiinflammatory activity in rat PMNC assessed as inhibition of platelet activating factor-induced beta-glucuronidase release preincubated for 15 mins at 37 degC; type: functional
Procedure, shortened: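 Rat polymorphonuclear leukocytes (2.5 × 10^6 cells/mL) preincubated with sample (diluted from 0.1 M DMSO stock to 10^-3 M) at 37 °C for 15 min. Cytochalasin B added for 5 min, then PAF for 5 min, stopped on ice. Supernatant β-glucuronidase measured with 2.5 mM phenolphthalein glucuronic acid in 0.1 M HOAc, 37 °C, 18 h. NaOH stop, A550; inhibitory ratio versus PAF and control.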

[2] = Antioxidant activity in liver microsomes assessed as inhibition of Fe(2+)-Cys system-induced lipid peroxidation preincubated for 15 mins at 37 degC; type: functional; details: for inhibition: Microsome
Procedure, shortened: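 Sample with liver microsome suspension and 0.2 µM cysteine in 0.1 M PBS pH 7.4, 37 °C, 15 min. Peroxidation started with 50 µM FeSO4 and stopped with 20% TFA. Supernatant heated with 0.67% thiobarbituric acid in boiling water for 10 min, then A532 read. Inhibitory ratio calculated from absorbances.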

pIC50 [1]	pIC50 [2]	SMILES	inhibition [2]
< 4.30	–	COc1cc(CCCO)cc2c1O[C@H]([C@]1(O)CC[C@H](OC)[C@@H](O)C1)[C@H]2CO [DIFENGPIOL B]	inactive
4.61	4.37	C=CCc1cc(OC)c(O[C@@H](CO)[C@H](O)c2cc(OC)c(O)c(OC)c2)c(OC)c1	–
< 4.30	–	COc1cc(/C=C/CO)cc(OC)c1OC(=O)/C=C/c1ccccc1 [NEODIFENGPIN]	inactive

Continued, molecule first:

SMILES	pIC50 [1]	pIC50 [2]	inhibition [2]
COc1cc([C@H](O)[C@@H](CO)Oc2c(OC)cc(CCCO)cc2OC)ccc1OC(CO)CO	5.79	–	inactive
C[C@@H]1C(=O)O[C@H]2[C@H](O)[C@@]34[C@H]5C[C@@H](C(C)(C)C)[C@]36[C@@H](OC(=O)[C@@H]6O)O[C@@]4(C(=O)O5)[C@@]12O [GINKOLIDE B]	5.63	–	–
COc1cc(O[C@@H]2O[C@H](CO[C@@H]3O[C@@H](C)[C@H](O)[C@@H](O)C3O)[C@@H](O)[C@H](O)[C@H]2O)cc(O)c1OC (single isomer, unassigned)	5.12	–	inactive
COc1cc(CCCO)cc2c1O[C@H](C1=C[C@H](O)[C@H](O)CC1)[C@H]2CO [DIFENGPIOL A]	< 4.30	–	inactive
C[C@@H]1O[C@@H](OC[C@H]2O[C@@H](Oc3cc4c(cc3O)OCO4)[C@H](O)[C@@H](O)[C@@H]2O)C(O)[C@H](O)[C@H]1O (single isomer, unassigned)	< 4.30	–	inactive
